Compounds with a hit are over-represented: about 1.3% of the library has one in this group of screens.
Efflux pump mplx – blocks antifungal efflux pumps in multiplex yeast assay. S. cerevisiae Candida pump triplex, Nile Red efflux. inhibition, % at 10 µM. 330,000 compounds, 0.44% hits. AID 485275;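 active means plate passing quality check with inhibition over a set limit, or well fluorescence over plate mean plus 4 SD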;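 further: Nile Red retained in pooled yeast measured as flow cytometry median fluorescence; 0% = buffer negative control and 100% = Enniatin B positive control; higher means more Nile Red kept so more efflux inhibition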
H9c2 TAG inh – inhibitors of triacylglycerol accumulation | H9c2 cells, Nile Red lipid (TAG) fluorescence; cells loaded with 200 µM oleic acid | inhibition, % at 12.5 µM | 230,000 compounds, 0.66% hits;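 active means pattern-corrected inhibition of lipid staining of at least 50% with the nuclear-stain viability signal not falling by more than 50%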;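 further: 0% = DMSO wells and 100% = triacsin C control wells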
MT1-MMP act inh – MT1-MMP (human) activation inhibition. 360,000 compounds, 0.061% hits. HT1080 RFP-PRO-GFP cells, GFP/RFP ratio fluorescence, overnight; percent of plate control window, DMSO zero. P50281. AID 651647. GFP/RFP ratio change, % at 20 µM;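 active means GFP/RFP ratio change of at least 30% with cell ATP level not reduced by more than half and red fluorescence within 50% of control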
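system = RFP-PRO-GFP reporter HT1080 cells | dosing = 20 µM single dose, 1% DMSO | timing = overnight cell settling, then overnight compound exposure, 37 °C, 5% CO2 | read-out basis = GFP/RFP fluorescence ratio | controls = DMSO and RFP-L50D-GFP cell wells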
HGIII-sPLA2 inh – Blocks human group III sPLA2 activity | Q9NZ20 | QFRET BODIPY PC-A2 liposome hydrolysis, fluorescence | inhibition, % at 12.2 µM | 370,000 compounds, 0.56% hits;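 active means inhibition above mean plus 3 SD of compounds lying within the high and low control bounds, cut at about 19% in these data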;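 further: 0% = median of test compound wells and 100% = no enzyme DMSO wells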
Target sequence (Q9NZ20 whole entry, looked up): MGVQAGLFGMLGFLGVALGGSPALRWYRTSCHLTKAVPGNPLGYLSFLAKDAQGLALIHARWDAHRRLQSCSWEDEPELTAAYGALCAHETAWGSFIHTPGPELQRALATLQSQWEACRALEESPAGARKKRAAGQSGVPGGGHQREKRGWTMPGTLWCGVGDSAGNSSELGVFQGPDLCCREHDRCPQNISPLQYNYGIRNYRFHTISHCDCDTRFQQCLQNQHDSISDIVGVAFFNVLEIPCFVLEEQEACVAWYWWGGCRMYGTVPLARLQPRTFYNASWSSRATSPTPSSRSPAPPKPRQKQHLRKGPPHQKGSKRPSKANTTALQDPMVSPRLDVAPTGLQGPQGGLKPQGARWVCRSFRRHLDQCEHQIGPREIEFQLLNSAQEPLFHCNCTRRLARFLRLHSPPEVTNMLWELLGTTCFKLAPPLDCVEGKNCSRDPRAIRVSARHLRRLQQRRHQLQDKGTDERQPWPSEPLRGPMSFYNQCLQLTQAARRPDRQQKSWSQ
Cmpd fluor yeast – compound fluorescence in yeast efflux pump counter-screen | shares compounds with Efflux pump mplx | S. cerevisiae AD/pABC3, flow cytometry | fluorescence ratio to DMSO, % at 10 µM | 1,700 compounds, 4% hits;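 active means fluorescence ratio to DMSO above its plate's cutoff, the plate mean ratio plus 5 SD, cut at about 210% in these data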;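 further: unstained yeast with no Nile Red so the signal is compound autofluorescence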
Mdr1 pump inh – blocks the Candida albicans Mdr1 efflux pump in yeast. 1,700 compounds, 1% hits. S. cerevisiae AD/CaMDR1, Nile Red efflux, flow cytometry. shares compounds with Efflux pump mplx. inhibition, % at 10 µM; in the data active means inhibition above about 26%;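 further: 0% = DMSO vehicle and 100% = reference inhibitor; higher means more Nile Red retained so more efflux inhibition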
Cdr2 pump inh – Candida Cdr2 efflux pump inhibition | S. cerevisiae AD/CaCDR2, Nile Red retention, flow cytometry | shares compounds with Efflux pump mplx | Nile Red retention ratio vs DMSO, % at 10 µM | 1,700 compounds, 4% hits | AID 588520; in the data active means Nile Red retention ratio vs DMSO above about 190%;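 further: higher ratio means more blocking of Cdr2 efflux of the dye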
CaCdr1 efflux inh – Candida Cdr1 efflux pump inhibition | shares compounds with Efflux pump mplx | S. cerevisiae AD/CaCDR1, Nile Red efflux, flow cytometry | inhibition, % at 10 µM | 1,700 compounds, 1% hits | AID 588522;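 active means inhibition above the screen-wide mean plus twice its standard deviation, cut at about 32% in these data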
The depositor's hits bear a star; . = no result given.

SMILES	Efflux pump mplx	H9c2 TAG inh	MT1-MMP act inh	HGIII-sPLA2 inh	Cmpd fluor yeast	Mdr1 pump inh	Cdr2 pump inh	CaCdr1 efflux inh
O=C(CSc1nnc(-c2ccccc2)o1)N1CCN(c2ccccc2)CC1	0.8*	.	3	-3	107	0	101	0
Cc1cc(NC(=O)CSc2nnc(-c3ccncc3)n2Cc2ccccc2)n(-c2ccccc2)n1	0	9	-4	6	.	.	.	.
Cc1ccc(-c2c[n+](CC(=O)Nc3ccc(C)cc3C)c3n2CCC3)cc1	0	-5	-2	2	.	.	.	.
Cc1ccc(S(=O)(=O)N2CCOCC2)cc1NC(=O)COC(=O)CNC(=O)c1ccccc1	9.1*	.	-1	-3	102	0	101	0
O=[N+]([O-])c1ccc(-c2cn(-c3ccccc3F)c(=S)[nH]2)cc1	0	8	3	0	.	.	.	.
CCCn1c(/C=N/Nc2nc3ccccc3[nH]2)nc2ccccc21	.	1	7	31*	.	.	.	.
CCCCCCCC(=O)Nc1cc(C(=O)NCCC)ccc1N1CCC2(CC1)CC(c1ccccc1)=NO2	0.9*	40	-1	3	117	0	116	0
CN1CC(=O)NC1=NC(=O)c1ccc(Cl)c(S(=O)(=O)N2CCCCCC2)c1	0	0	1	-46	.	.	.	.
Cc1ccc(NC(=O)C[n+]2cc(-c3ccc(C)cc3)n3c2CCC3)cc1	0	-2	-1	4	107	0	98	0
O=C(O)COc1ccccc1C(Nc1cccnc1)c1cc(Cl)c2cccnc2c1O (configuration not stated)	.	.	3	.	.	.	.	.
O=C(CN1C(=O)CCSc2ccccc21)Nc1ccc2c(c1)OCO2	0	.	3	4	95	0	107	0
COc1ccc(C(=O)N2CCN(c3nc4cc(C)cc(C)c4cc3C#N)CC2)cc1	.	-4	-2	-22	.	.	.	.
O=C(O)CC(C(=O)O)N1C(=O)/C(=C/c2ccc(-c3nc4ccccc4s3)o2)SC1=S (configuration not stated)	0	.	-13	-11	101	0	107	0
C[C@@]12C(=O)Nc3ccc(Cl)cc3C(=O)N1[C@H]1c3cc(Cl)ccc3OC[C@@H]1[C@@H]2c1ccccc1	0	39	-28	17	103	0	116	0
N#C/C(=C\c1ccc([N+](=O)[O-])o1)C(=O)Nc1ccc(F)cc1	1.6*	48	-26	-12	275*	1	172	1
Cn1ncc(N=Cc2c(O)ccc3ccccc23)c1C(=O)N1CCOCC1	0	-12	-4	-4	.	.	.	.
O=C(C1CCC1)N1CCc2cc(S(=O)(=O)NCCN3CCN(c4ccccc4F)CC3)ccc21	1.1*	-22	3	-19	87	0	100	0
O=C(O)CC(C(=O)O)N1C(=O)/C(=C/C=C/c2ccco2)SC1=S (configuration not stated)	0	5	2	-6	.	.	.	.
CCO[C@@H]1OC(C(=O)Nc2ccccc2)=C[C@H](c2ccc(Br)cc2)[C@H]1CCCO	0.8*	7	3	-23	100	0	121	0
O=C(Nc1ccccc1C(=O)O)c1cccc(NC(=O)c2ccco2)c1	1	-9	1	-5	.	.	.	.
O=C(Nc1ccc2nc3n(c(=O)c2c1)CCCCC3)c1cc([N+](=O)[O-])ccc1F	0.7*	.	-22	7	94	0	90	0
COc1ccc(OC)c(-c2nc(C(N)=O)c3[nH]c(=O)n(-c4ccc(F)cc4)c3n2)c1	0	-3	0	3	80	0	89	0
CN1CCN(C(=O)c2c(O)c3cccc4c3n(c2=O)CC4)CC1	0	-8	3	1	.	.	.	.
COCCN(CCOC)S(=O)(=O)c1ccc(C(=O)Nc2c(C)n(C)n(-c3ccccc3)c2=O)cc1	0	-3	2	6	.	.	.	.
CCNC(=O)NC(=O)COC(=O)c1ccccc1SCC(=O)NC(=O)NCC	0	-1	35*	1	.	.	.	.
CCC(=NCCc1c(C)[nH]c2ccccc12)C1=C(O)CC(c2ccccc2)CC1=O (configuration not stated)	0	.	-14	-9	.	.	.	.
COc1ccc(-c2nc3ccccc3c(=O)n2CC(C)C)cc1	0	.	-1	7	.	.	.	.
COC(=O)C1=C(C)N(Cc2cccc(C(F)(F)F)c2)C(=NCc2ccc(OC)cc2)NC1c1ccccc1 (configuration not stated)	.	.	.	-4	.	.	.	.
